This is an account of results in ChEMBL document CHEMBL2169746, “Design, synthesis, and antitumor evaluation of 2,4,6-triaryl pyridines containing chlorophenyl and phenolic moiety” (Eur J Med Chem, 2012).

One test relates to T47D. Briefly: Cytotoxicity against human T47D cells after 2 days by cell counting kit-8 analysis. The test is classed as functional, cell-based. The conditions noted are these: 48 h. A digest of the protocol:
(§1)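 Cells grown per supplier's instructions, seeded at 2-4 × 10⁴ cells/well and incubated overnight in medium with 10% FBS at 37 °C, 5% CO₂. On day 2, after 4 h FBS starvation, medium was replaced with medium containing graded compound concentrations. Absorbance read at 450 nm. IC50 from a four-parameter logistic fit. Three independent experiments in triplicate, mean ± S.D.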
On the technique in general: Tetrazolium assays rely on reduction of a dye to a coloured formazan, in cell work by metabolically active cells.

For test [1], the target named is DNA topoisomerase 2-alpha (Homo sapiens) (UniProt P11388). Briefly: Inhibition of human DNA topoisomerase-2alpha-mediated relaxation of supercoiled pBR322 at 20 uM after 30 mins using ethidium bromide staining by agarose gel electrophoresis. A digest of the protocol: (§2)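 200 ng supercoiled pBR322 with 1 unit human topo IIα, with or without compound. Buffer was 10 mM Tris-HCl pH 7.9, 50 mM NaCl, 5 mM MgCl₂, 1 mM EDTA, 1 mM ATP and bovine serum albumin. Incubated 30 min at 30 °C, stopped with EDTA. Products run on 1% agarose gel, 25 V, 4 h, TAE buffer. Compound stocks 20 mM in DMSO.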

The test system of a further test is HCT-15. Briefly: Cytotoxicity against human HCT15 cells after 2 days by cell counting kit-8 analysis. Format: functional, cell-based. The conditions noted are these: HCT-15, 48 h. An outline of the steps: as §1
Test [2] concerns the target T1, DNA topoisomerase 1 (Homo sapiens) (UniProt P11387).
T1 sequence (whole entry): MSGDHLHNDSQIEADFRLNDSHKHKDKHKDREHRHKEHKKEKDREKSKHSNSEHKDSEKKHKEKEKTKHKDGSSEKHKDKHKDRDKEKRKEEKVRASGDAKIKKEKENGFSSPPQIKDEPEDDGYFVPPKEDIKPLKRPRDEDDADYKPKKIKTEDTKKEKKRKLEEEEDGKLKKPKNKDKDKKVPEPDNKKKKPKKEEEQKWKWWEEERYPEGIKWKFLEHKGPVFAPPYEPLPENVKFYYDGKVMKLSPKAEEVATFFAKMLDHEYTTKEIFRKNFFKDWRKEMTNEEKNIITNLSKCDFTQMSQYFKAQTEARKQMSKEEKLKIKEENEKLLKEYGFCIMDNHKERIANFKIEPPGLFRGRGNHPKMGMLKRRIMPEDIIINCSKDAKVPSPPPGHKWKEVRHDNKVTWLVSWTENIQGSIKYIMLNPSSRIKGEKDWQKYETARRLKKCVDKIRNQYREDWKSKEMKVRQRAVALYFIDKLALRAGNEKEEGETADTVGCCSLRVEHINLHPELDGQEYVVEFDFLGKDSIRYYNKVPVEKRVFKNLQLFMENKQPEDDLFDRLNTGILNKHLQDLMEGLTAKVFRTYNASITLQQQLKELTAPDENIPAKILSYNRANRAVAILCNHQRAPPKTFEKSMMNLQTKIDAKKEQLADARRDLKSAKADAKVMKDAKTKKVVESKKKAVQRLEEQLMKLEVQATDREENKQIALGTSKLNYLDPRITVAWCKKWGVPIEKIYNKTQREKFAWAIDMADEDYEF
The test can be described thus: Inhibition of recombinant human DNA topoisomerase-1-mediated relaxation of supercoiled pBR322 at 20 uM after 30 mins using ethidium bromide staining by agarose gel electrophoresis. A digest of the protocol: (§3)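 Compounds from 20 mM DMSO stocks. 100 ng pBR322 plasmid DNA with 1 unit recombinant human topo I, with or without compound, 37 °C for 30 min. Relaxation buffer was 10 mM Tris-HCl pH 7.9, 150 mM NaCl, 0.1% BSA, 1 mM spermidine. Relaxation of supercoiled DNA assessed by gel imaging.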

The target of test [3] is T1, DNA topoisomerase 1 (Homo sapiens). Briefly: Inhibition of recombinant human DNA topoisomerase-1-mediated relaxation of supercoiled pBR322 at 100 uM after 30 mins using ethidium bromide staining by agarose gel electrophoresis. An outline of the steps:
as §3

The subject of a further test is DU-145. The test can be described thus: Cytotoxicity against human DU145 cells after 2 days by cell counting kit-8 analysis. Format: functional, cell-based. As to conditions: DU-145, 48 h. An outline of the steps: as §1
In the next test the test system is HEK293. Briefly: Cytotoxicity against human HEK293 cells after 2 days by cell counting kit-8 analysis. Format: cell-based. The conditions noted are these: HEK293, 48 h. An outline of the steps:
as §1

Test [4] has as its target DNA topoisomerase 2-alpha (Homo sapiens) (UniProt P11388). Briefly: Inhibition of human DNA topoisomerase-2alpha-mediated relaxation of supercoiled pBR322 at 100 uM after 30 mins using ethidium bromide staining by agarose gel electrophoresis. An outline of the steps: as §2

DNA topoisomerase 2-alpha (Homo sapiens), sequence (P11388 whole entry): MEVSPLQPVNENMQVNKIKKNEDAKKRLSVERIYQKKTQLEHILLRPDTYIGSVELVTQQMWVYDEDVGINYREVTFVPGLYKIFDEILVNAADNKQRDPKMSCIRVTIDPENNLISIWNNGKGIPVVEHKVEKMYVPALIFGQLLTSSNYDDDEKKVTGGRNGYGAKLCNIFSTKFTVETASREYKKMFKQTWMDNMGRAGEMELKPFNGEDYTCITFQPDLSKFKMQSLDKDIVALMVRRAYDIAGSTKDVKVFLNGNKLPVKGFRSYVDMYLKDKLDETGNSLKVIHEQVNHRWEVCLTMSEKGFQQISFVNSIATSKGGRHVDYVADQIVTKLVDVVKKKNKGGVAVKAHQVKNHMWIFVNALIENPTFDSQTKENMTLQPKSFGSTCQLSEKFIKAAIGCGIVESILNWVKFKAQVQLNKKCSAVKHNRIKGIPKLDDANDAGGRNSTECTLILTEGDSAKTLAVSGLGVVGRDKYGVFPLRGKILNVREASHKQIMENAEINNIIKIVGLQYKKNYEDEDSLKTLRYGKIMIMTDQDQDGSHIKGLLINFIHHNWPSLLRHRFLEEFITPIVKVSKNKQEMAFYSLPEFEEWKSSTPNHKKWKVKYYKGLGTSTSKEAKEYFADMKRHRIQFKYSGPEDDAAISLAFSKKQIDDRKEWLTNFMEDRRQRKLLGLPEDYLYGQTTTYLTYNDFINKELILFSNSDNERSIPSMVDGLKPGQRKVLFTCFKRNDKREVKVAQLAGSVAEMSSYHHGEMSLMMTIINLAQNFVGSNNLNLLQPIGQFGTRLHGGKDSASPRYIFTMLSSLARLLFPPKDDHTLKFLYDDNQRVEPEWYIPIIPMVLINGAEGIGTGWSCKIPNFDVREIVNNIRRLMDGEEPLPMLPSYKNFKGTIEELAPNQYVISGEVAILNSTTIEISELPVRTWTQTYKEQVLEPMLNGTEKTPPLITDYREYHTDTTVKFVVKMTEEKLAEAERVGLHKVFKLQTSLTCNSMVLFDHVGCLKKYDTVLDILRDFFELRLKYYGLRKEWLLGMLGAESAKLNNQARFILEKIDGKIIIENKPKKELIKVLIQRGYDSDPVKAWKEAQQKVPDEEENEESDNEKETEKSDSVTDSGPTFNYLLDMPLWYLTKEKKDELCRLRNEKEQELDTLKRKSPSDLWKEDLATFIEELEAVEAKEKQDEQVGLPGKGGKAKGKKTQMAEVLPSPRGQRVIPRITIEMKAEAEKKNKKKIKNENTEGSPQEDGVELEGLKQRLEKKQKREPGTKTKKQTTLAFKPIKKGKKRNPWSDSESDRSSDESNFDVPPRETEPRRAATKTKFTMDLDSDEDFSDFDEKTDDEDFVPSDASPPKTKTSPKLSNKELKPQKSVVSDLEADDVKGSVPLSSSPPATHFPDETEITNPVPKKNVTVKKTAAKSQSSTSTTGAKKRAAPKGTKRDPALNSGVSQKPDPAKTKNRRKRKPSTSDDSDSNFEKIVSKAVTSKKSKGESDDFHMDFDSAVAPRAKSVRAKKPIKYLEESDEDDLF

For `Oc1ccc(-c2cc(-c3cccc(Cl)c3)nc(-c3cccs3)c2)cc1`, the IC50 came to 5.35 µM in the test on T47D, 5.05 µM in the test on HCT-15, 5.74 µM with DU-145 and 2.72 µM in the test with HEK293. In addition, the inhibition in test [1] is 0%; in test [2] it was 0%; in test [3], 52.4%; in test [4] it was 72.4%.

For `Oc1ccc(-c2cc(-c3cccnc3)nc(-c3cccc(Cl)c3)c2)cc1`, the IC50 in the test on T47D was 25.7 µM; with HCT-15 it was 21.3 µM; in the test on DU-145, 22.9 µM; with HEK293, 25.7 µM. Further, the inhibition in test [1] stood at 0%; in test [2], 0%; in test [3] it was 55.2%; in test [4], 46.9%.

As for `Oc1cccc(-c2cc(-c3ccc(Cl)cc3)nc(-c3cccnc3)c2)c1`, the IC50 with T47D was found to be 18.1 µM; in the test on HCT-15, 16.8 µM; in the test on DU-145, 26.8 µM; in the test on HEK293, 39.5 µM. For the same compound, the figures for the inhibition in test [1], in test [3] and in test [4] were 10.6%, 2.8% and 40.4%, respectively.

In the case of `Oc1cccc(-c2cc(-c3ccsc3)nc(-c3cccc(Cl)c3)c2)c1`, the IC50 was 3.54 µM with T47D, 2.51 µM in the test on HCT-15, 3.33 µM in the test with DU-145 and 3.18 µM in the test on HEK293. Further, the inhibition in test [1] came out at 15.4%; in test [3], 26.2%; in test [4], 80.1%.

Turning to `Oc1ccc(-c2cc(-c3cccs3)nc(-c3ccccc3Cl)c2)cc1`, the IC50 amounted to 5.87 µM in the test on T47D, 5.43 µM in the test with HCT-15, 4.19 µM with DU-145 and 5.22 µM in the test with HEK293. The inhibition amounted to 8.2% in test [1], 2.2% in test [3] and 78.3% in test [4].

On to `Oc1ccc(-c2cc(-c3ccco3)nc(-c3ccccc3Cl)c2)cc1`, for which the 50% inhibitory concentration (IC50) in the test with T47D was 5.48 µM; with HCT-15 it was 5.46 µM; in the test on DU-145, 5.3 µM; in the test on HEK293, 4.31 µM. The inhibition in test [1] was 7.7%; in test [3] it was 3.9%; in test [4], 77.8%.

Turning to `Oc1cccc(-c2cc(-c3ccccc3)nc(-c3ccc(Cl)cc3)c2)c1`, the IC50 in the test with T47D was 11.3 µM; in the test on HCT-15 it was 8.11 µM; in the test with DU-145, 11.2 µM; in the test on HEK293, 11.6 µM. Moreover, the inhibition is 53% in test [1], 7.1% in test [3] and 76.3% in test [4].

Turning to `Oc1ccc(-c2cc(-c3cccc(Cl)c3)nc(-c3ccco3)c2)cc1`, the half-maximal inhibitory concentration (IC50) in the test on T47D was determined as 5.22 µM; with HCT-15 it was 8.02 µM; in the test on DU-145, 5.75 µM; with HEK293 it was 2.88 µM. For the same compound, the inhibition in test [1] is 0%; in test [3], 25.5%; in test [4], 71.3%.

`Oc1cccc(-c2cc(-c3ccccc3)nc(-c3cccc(Cl)c3)c2)c1`: the IC50 in the test on T47D came out at 3.7 µM; with HCT-15, 2.55 µM; in the test with DU-145, 2.75 µM; in the test on HEK293 it was 3.12 µM. Further, the inhibition in test [1] worked out at 49.1%; in test [3] it was 11.5%; in test [4], 81.1%.

Consider `Oc1cccc(-c2cc(-c3cccs3)nc(-c3ccccc3Cl)c2)c1`, for which the IC50 in the test with T47D is 3.99 µM; in the test on HCT-15, 2.79 µM; in the test on DU-145, 1.7 µM; in the test with HEK293 it was 2.6 µM. Also, the inhibition was found to be 10.7% in test [1], 2.7% in test [3] and 78.9% in test [4].

Turning to `Oc1cccc(-c2cc(-c3ccco3)nc(-c3ccccc3Cl)c2)c1`, the IC50 turned out to be 2.01 µM in the test on T47D, 2.23 µM with HCT-15, 1.63 µM with DU-145 and 1.86 µM in the test with HEK293. Also, the inhibition came out at 8.6% in test [1], 0% in test [3] and 77.9% in test [4].

In the case of `Oc1ccc(-c2cc(-c3ccccc3)nc(-c3ccccc3Cl)c2)cc1`, the IC50 with T47D came out at 5.46 µM; in the test on HCT-15, 4.99 µM; in the test on DU-145, 2.8 µM; in the test with HEK293, 3.93 µM. Besides, the inhibition in test [1] turned out to be 5.5%; in test [3] it was 13.6%; in test [4] it was 77.5%.

Turning to `Oc1cccc(-c2cc(-c3cccc(Cl)c3)nc(-c3ccco3)c2)c1`, the IC50 amounted to 3.57 µM with T47D, 2.46 µM with HCT-15, 2.02 µM in the test with DU-145 and 2.53 µM with HEK293. Moreover, the inhibition was found to be 4.8% in test [1], 5.5% in test [3] and 70.1% in test [4].

Turning to `Oc1cccc(-c2cc(-c3ccc(Cl)cc3)nc(-c3ccsc3)c2)c1`, the IC50 with T47D came to 11.5 µM; with HCT-15, 8.85 µM; in the test with DU-145 it was 11.6 µM; with HEK293, 11.2 µM. For the same compound, the inhibition was 38.3% in test [1], 11.7% in test [3] and 71.6% in test [4].

On to `Oc1ccc(-c2cc(-c3ccc(Cl)cc3)nc(-c3cccnc3)c2)cc1`, for which the IC50 stood at 29.3 µM in the test on T47D, 20.7 µM in the test on HCT-15, 22.8 µM with DU-145 and 27.4 µM in the test on HEK293. Moreover, the values for the inhibition in test [1], in test [3] and in test [4] were 11.9%, 18.8% and 59.1%, respectively.

For `Oc1cccc(-c2cc(-c3ccncc3)nc(-c3ccc(Cl)cc3)c2)c1`, the IC50 in the test with T47D worked out at 3.33 µM; in the test with HCT-15, 2.63 µM; in the test on DU-145, 2.51 µM; with HEK293, 2.89 µM. Also, the results for the inhibition in test [1], in test [3] and in test [4] were 12.9%, 8% and 51.7%, respectively.

On to `Oc1ccc(-c2cc(-c3ccsc3)nc(-c3ccccc3Cl)c2)cc1`, for which the IC50 with T47D was found to be 6.11 µM; in the test with HCT-15 it was 5.83 µM; in the test with DU-145 it was 3.89 µM; in the test with HEK293, 5.93 µM. Moreover, the inhibition is 29.2% in test [1], 4.1% in test [3] and 80.5% in test [4].

Consider `Oc1cccc(-c2cc(-c3ccc(Cl)cc3)nc(-c3ccco3)c2)c1`, for which the IC50 came out at 10.5 µM in the test with T47D, 10.2 µM in the test on HCT-15, 11.4 µM with DU-145 and 8.19 µM with HEK293. Also, the figures for the inhibition in test [1], in test [3] and in test [4] were 16.7%, 27.1% and 63.8%, respectively.

Turning to `Oc1ccc(-c2cc(-c3ccc(Cl)cc3)nc(-c3ccco3)c2)cc1`, the IC50 in the test on T47D was determined as 6.26 µM; in the test with HCT-15, 7.02 µM; in the test on DU-145, 7.28 µM; in the test on HEK293, 5.72 µM. Also, the inhibition in test [1] was determined as 36.2%; in test [3], 15.8%; in test [4], 84.1%.

With `Oc1ccc(-c2cc(-c3ccc(Cl)cc3)nc(-c3ccccn3)c2)cc1`, the IC50 in the test on T47D was found to be 25.9 µM; with HCT-15, 21.3 µM; in the test with DU-145 it was 22.5 µM; in the test on HEK293, 27.2 µM. The inhibition in test [1] came to 13.1%; in test [3] it was 12.7%; in test [4] it was 66.7%.

`Oc1cccc(-c2cc(-c3ccsc3)nc(-c3ccccc3Cl)c2)c1`: the IC50 in the test with T47D was determined as 2.44 µM; with HCT-15 it was 2.5 µM; in the test on DU-145 it was 1.97 µM; in the test with HEK293, 2.72 µM. Further, the inhibition came out at 15.7% in test [1], 0% in test [3] and 77.1% in test [4].

With `Oc1cccc(-c2cc(-c3cccc(Cl)c3)nc(-c3cccs3)c2)c1`, the IC50 with T47D came out at 3.41 µM; in the test on HCT-15 it was 2.61 µM; with DU-145, 2.65 µM; in the test with HEK293, 3.15 µM. Moreover, the results for the inhibition in test [1], in test [3] and in test [4] were 39%, 7.6% and 80.4%, respectively.

One may read the IC50 as the midpoint of a concentration-inhibition curve. The inhibition is the relative decrease from the control value, in per cent.
